In ChEMBL document CHEMBL5335771, “Thioxanthenone-based derivatives as multitarget therapeutic leads for Alzheimer's disease” (Eur J Med Chem, 2023):
Activity calls are given as the source filed them. The rule behind the calls is not given here.

Assays:
[1] = biological target: Microtubule-associated protein tau (Homo sapiens, UniProt P10636); assay: Inhibition of tau (unknown origin) aggregation expressed in Escherichia coli BL21 (DE3)
Outline: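 E. coli BL21(DE3) carrying pTARA (T7 RNA polymerase under PBAD) and pRKT42 (four-repeat tau) grown at 37 °C in M9 with 0.5% glucose, antibiotics and 250 μM ThS to OD600 0.6. […] ThS fluorescence ex 430/em 485 nm, normalized to tau-expressing cells (100%) and non-expressing cells (0%); OD600 checked for growth.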

Acetylcholinesterase = Acetylcholinesterase (Homo sapiens, UniProt P22303); assay: Inhibition of human recombinant AChE using acetylthiocholine iodide as substrate preincubated for 20 mins followed by substrate addition by DTNB reagent based Ellman's method
Acetylcholinesterase, sequence (P22303 whole entry): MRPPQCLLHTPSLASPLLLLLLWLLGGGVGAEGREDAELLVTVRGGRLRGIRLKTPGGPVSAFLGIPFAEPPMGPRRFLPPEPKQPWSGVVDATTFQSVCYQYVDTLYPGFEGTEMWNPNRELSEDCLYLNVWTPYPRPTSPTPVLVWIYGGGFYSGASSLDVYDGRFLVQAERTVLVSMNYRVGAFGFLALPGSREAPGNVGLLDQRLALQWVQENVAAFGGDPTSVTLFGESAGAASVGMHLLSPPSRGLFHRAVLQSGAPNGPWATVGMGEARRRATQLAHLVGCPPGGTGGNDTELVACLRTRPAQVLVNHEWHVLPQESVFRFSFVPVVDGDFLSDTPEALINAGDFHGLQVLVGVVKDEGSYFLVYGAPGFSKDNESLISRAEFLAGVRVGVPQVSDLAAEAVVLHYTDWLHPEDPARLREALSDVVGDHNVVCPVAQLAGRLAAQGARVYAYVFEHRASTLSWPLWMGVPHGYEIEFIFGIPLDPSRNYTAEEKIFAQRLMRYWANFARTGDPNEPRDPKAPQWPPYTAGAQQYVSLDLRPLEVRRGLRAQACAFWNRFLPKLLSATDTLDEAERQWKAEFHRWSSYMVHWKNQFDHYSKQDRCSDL

Cholinesterase [2] = biological target: Cholinesterase (Equus caballus, UniProt P81908); assay: Inhibition of equine serum BChE using butyrylthiocholine iodide as substrate preincubated for 20 mins followed by substrate addition by DTNB reagent based Ellman's method; type: cell-free
Cholinesterase (Equus caballus, UniProt P81908), sequence (P81908 whole entry): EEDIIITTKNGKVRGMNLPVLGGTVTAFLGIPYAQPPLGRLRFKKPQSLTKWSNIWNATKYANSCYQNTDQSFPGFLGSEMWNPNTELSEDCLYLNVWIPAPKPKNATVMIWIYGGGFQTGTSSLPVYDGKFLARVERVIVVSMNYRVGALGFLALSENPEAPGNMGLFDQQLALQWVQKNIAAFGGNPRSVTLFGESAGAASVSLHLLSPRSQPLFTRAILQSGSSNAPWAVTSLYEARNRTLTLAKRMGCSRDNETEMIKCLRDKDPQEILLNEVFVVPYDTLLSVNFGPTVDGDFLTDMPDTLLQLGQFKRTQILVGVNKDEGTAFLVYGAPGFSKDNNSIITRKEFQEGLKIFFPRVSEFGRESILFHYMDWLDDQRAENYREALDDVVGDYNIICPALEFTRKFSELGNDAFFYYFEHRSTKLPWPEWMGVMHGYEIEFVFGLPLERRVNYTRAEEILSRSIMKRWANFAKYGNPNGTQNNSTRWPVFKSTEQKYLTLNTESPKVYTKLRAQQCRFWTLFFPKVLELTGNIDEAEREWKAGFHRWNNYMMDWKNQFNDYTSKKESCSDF

Cholinesterase [3] = biological target: Cholinesterase (Homo sapiens, UniProt P06276); assay: Inhibition of human recombinant BChE using acetylthiocholine iodide as substrate at 10 uM preincubated for 20 mins followed by substrate addition by DTNB reagent based Ellman's method relative to control
Cholinesterase (Homo sapiens, UniProt P06276), sequence (P06276 whole entry): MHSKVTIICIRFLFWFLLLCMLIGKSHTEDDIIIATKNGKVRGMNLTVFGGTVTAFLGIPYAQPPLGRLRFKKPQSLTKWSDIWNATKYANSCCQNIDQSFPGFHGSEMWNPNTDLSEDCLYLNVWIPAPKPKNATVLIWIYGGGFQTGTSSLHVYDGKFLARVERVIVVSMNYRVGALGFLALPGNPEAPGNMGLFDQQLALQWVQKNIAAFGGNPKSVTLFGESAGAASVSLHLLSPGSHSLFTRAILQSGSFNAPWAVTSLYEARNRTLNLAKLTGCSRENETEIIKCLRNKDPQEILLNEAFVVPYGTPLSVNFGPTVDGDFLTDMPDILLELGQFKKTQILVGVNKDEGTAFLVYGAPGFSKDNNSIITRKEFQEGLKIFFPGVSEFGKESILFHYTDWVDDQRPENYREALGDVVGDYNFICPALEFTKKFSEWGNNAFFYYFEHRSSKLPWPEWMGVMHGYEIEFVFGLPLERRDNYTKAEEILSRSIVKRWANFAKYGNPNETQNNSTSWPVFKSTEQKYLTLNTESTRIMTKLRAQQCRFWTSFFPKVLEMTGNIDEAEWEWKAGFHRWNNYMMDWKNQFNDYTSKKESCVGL
Outline: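 Human BChE activity was read by the Ellman spectrophotometric method. Results are % inhibition at a single 10 μM inhibitor concentration. Values are means of three independent experiments.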

[4] = Cytotoxicity against mouse brain Primary embryonic cortical cell assessed as cell death at 2.5 uM incubated for 1 hr by propidium iodide dye based spectrofluorometric analysis relative to control; type: toxicity
Outline: (§1)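 Primary cortical cultures from E16.5 mouse embryo brains, trypsinized, plated on poly-D-lysine, grown in Neurobasal with glutamine, glucose, 5% horse serum and B27; compounds added at 4 DIV. Propidium iodide 30 μM; baseline F1 read 1 h after PI; ex 530/em 645 nm. Fmax after digitonin permeabilization. % death = 100×(Fn−F1)/(Fmax−F1); mean of three independent experiments.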

[5] = Cytotoxicity against mouse brain Primary embryonic cortical cell assessed as cell death at 2.5 uM incubated for 3 hrs by propidium iodide dye based spectrofluorometric analysis relative to control; type: toxicity; outline: as §1
[6] = Cytotoxicity against mouse brain Primary embryonic cortical cell assessed as cell death at 2.5 uM incubated for 4 hrs by propidium iodide dye based spectrofluorometric analysis relative to control; type: toxicity; outline: as §1
[7] = Cytotoxicity against mouse brain Primary embryonic cortical cell assessed as cell death at 2.5 uM incubated for 5 hrs by propidium iodide dye based spectrofluorometric analysis relative to control; type: toxicity; outline: as §1
[8] = Cytotoxicity against mouse brain Primary embryonic cortical cell assessed as cell death at 2.5 uM incubated for 48 hrs by propidium iodide dye based spectrofluorometric analysis relative to control; type: toxicity; outline: as §1
[9] = Cytotoxicity against mouse brain Primary embryonic cortical cell assessed as cell death at 2.5 uM incubated for 72 hrs by propidium iodide dye based spectrofluorometric analysis relative to control; type: toxicity; outline: as §1
[10] = Cytotoxicity against mouse brain Primary embryonic cortical cell assessed as cell death at 5 uM incubated for 2 hrs by propidium iodide dye based spectrofluorometric analysis relative to control; type: toxicity; outline: as §1
[11] = Cytotoxicity against mouse brain Primary embryonic cortical cell assessed as cell death at 5 uM incubated for 3 hrs by propidium iodide dye based spectrofluorometric analysis relative to control; type: toxicity; outline: as §1
[12] = Cytotoxicity against mouse brain Primary embryonic cortical cell assessed as cell death at 5 uM incubated for 5 hrs by propidium iodide dye based spectrofluorometric analysis relative to control; type: toxicity; outline: as §1
[13] = Cytotoxicity against mouse brain Primary embryonic cortical cell assessed as cell death at 5 uM incubated for 6 hrs by propidium iodide dye based spectrofluorometric analysis relative to control; type: toxicity; outline: as §1
[14] = Cytotoxicity against mouse brain Primary embryonic cortical cell assessed as cell death at 5 uM incubated for 24 hrs by propidium iodide dye based spectrofluorometric analysis relative to control; type: toxicity; outline: as §1
[15] = Cytotoxicity against mouse brain Primary embryonic cortical cell assessed as cell death at 5 uM incubated for 48 hrs by propidium iodide dye based spectrofluorometric analysis relative to control; type: toxicity; outline: as §1
[16] = Cytotoxicity against mouse brain Primary embryonic cortical cell assessed as cell death at 10 uM incubated for 1 hr by propidium iodide dye based spectrofluorometric analysis relative to control; type: toxicity; outline: as §1
[17] = Cytotoxicity against mouse brain Primary embryonic cortical cell assessed as cell death at 10 uM incubated for 2 hrs by propidium iodide dye based spectrofluorometric analysis relative to control; type: toxicity; outline: as §1
[18] = Cytotoxicity against mouse brain Primary embryonic cortical cell assessed as cell death at 10 uM incubated for 4 hrs by propidium iodide dye based spectrofluorometric analysis relative to control; type: toxicity; outline: as §1
[19] = Cytotoxicity against mouse brain Primary embryonic cortical cell assessed as cell death at 10 uM incubated for 5 hrs by propidium iodide dye based spectrofluorometric analysis relative to control; type: toxicity; outline: as §1
[20] = Cytotoxicity against mouse brain Primary embryonic cortical cell assessed as cell death at 10 uM incubated for 6 hrs by propidium iodide dye based spectrofluorometric analysis relative to control; type: toxicity; outline: as §1
[21] = Cytotoxicity against mouse brain Primary embryonic cortical cell assessed as cell death at 10 uM incubated for 48 hrs by propidium iodide dye based spectrofluorometric analysis relative to control; type: toxicity; outline: as §1
[22] = Cytotoxicity against mouse brain Primary embryonic cortical cell assessed as cell death at 10 uM incubated for 72 hrs by propidium iodide dye based spectrofluorometric analysis relative to control; type: toxicity; outline: as §1
[23] = Cytotoxicity against mouse brain Primary embryonic cortical cell assessed as cell death at 30 uM incubated for 1 hr by propidium iodide dye based spectrofluorometric analysis relative to control; type: toxicity; outline: as §1
[24] = Cytotoxicity against mouse brain Primary embryonic cortical cell assessed as cell death at 30 uM incubated for 2 hrs by propidium iodide dye based spectrofluorometric analysis relative to control; type: toxicity; outline: as §1
[25] = Cytotoxicity against mouse brain Primary embryonic cortical cell assessed as cell death at 30 uM incubated for 4 hrs by propidium iodide dye based spectrofluorometric analysis relative to control; type: toxicity; outline: as §1
[26] = Cytotoxicity against mouse brain Primary embryonic cortical cell assessed as cell death at 30 uM incubated for 5 hrs by propidium iodide dye based spectrofluorometric analysis relative to control; type: toxicity; outline: as §1
[27] = Cytotoxicity against mouse brain Primary embryonic cortical cell assessed as cell death at 30 uM incubated for 6 hrs by propidium iodide dye based spectrofluorometric analysis relative to control; type: toxicity; outline: as §1
[28] = Cytotoxicity against mouse brain Primary embryonic cortical cell assessed as cell death at 30 uM incubated for 24 hrs by propidium iodide dye based spectrofluorometric analysis relative to control; type: toxicity; outline: as §1
[29] = Cytotoxicity against mouse brain Primary embryonic cortical cell assessed as cell death at 30 uM incubated for 48 hrs by propidium iodide dye based spectrofluorometric analysis relative to control; type: toxicity; outline: as §1
[30] = Cytotoxicity against mouse brain Primary embryonic cortical cell assessed as cell death at 30 uM incubated for 72 hrs by propidium iodide dye based spectrofluorometric analysis relative to control; type: toxicity; outline: as §1
SH-SY5Y = assay: Neuroprotective activity against okadaic acid-induced cytotoxicity in human SH-SY5Y cells assessed as increase in cell viability at 50 uM incubated for 24 hrs by MTT assay; type: functional, cell-based
Outline: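 SH-SY5Y cells grown in DMEM with 10% FBS and plated at 4.5×10^4 cells/well. Incubated 24 h at 37 °C, 5% CO2 with compound (0.1–50 μM) plus okadaic acid 100 nM. Viability by MTT, expressed as % of untreated cells; estradiol and PD38 as positive controls. Mean ± SD of three independent experiments; ANOVA with Dunnett's test.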

Microtubule-associated protein tau, sequence (P10636 whole entry): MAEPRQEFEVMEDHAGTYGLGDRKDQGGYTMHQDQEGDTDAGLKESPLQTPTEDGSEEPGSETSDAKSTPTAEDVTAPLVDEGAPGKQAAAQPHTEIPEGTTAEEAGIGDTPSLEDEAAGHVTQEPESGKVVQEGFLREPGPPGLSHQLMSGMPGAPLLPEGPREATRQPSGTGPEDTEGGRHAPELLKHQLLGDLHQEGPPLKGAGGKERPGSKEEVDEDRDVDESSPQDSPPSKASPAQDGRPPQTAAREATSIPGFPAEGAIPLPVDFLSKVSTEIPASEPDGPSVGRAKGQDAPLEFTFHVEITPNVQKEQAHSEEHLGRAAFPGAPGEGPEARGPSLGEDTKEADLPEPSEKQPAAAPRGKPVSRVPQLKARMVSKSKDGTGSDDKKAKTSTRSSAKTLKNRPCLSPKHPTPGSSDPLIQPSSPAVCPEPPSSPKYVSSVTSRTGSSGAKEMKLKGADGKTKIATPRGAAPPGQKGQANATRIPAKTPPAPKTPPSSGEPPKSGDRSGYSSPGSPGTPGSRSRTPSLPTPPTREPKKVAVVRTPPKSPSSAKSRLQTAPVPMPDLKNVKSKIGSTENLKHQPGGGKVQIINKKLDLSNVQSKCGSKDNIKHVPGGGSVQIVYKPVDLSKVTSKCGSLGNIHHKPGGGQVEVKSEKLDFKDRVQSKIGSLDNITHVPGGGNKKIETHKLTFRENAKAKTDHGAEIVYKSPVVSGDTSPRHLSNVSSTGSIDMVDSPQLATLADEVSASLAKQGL

Compound: COc1ccc2sc3c(C)ccc(NCCC4CCN(C)CC4)c3c(=O)c2c1
- IC50 [1]: 1800 nM
- IC50 (Acetylcholinesterase): 16100 nM
- IC50 (Cholinesterase [2]): 960 nM
- inhibition (Cholinesterase [3]): 16%
- Activity [4]: 2.9%
- Activity [5]: 8.5%
- Activity [6]: 17.4%
- Activity [7]: 23.8%
- Activity [8]: 81.5%
- Activity [9]: 77.8%
- Activity [10]: 7.6%
- Activity [11]: 15.8%
- Activity [12]: 32.6%
- Activity [13]: 41.4%
- Activity [14]: 91.3%
- Activity [15]: 85.6%
- Activity [16]: 16.7%
- Activity [17]: 43.5%
- Activity [18]: 52.6%
- Activity [19]: 54.4%
- Activity [20]: 55.7%
- Activity [21]: 84.1%
- Activity [22]: 92.4%
- Activity [23]: 28.5%
- Activity [24]: 46.5%
- Activity [25]: 56.1%
- Activity [26]: 60.4%
- Activity [27]: 61.9%
- Activity [28]: 86.1%
- Activity [29]: 88.1%
- Activity [30]: 89.4%
- Activity (SH-SY5Y): inactive
